Experimental data taken from article PMC4987166 (Clinical cancer research : an official journal of the …, 2016).

Assays:
[1] = tested on: EWS-FLI1 target genes (NR0B1); experiment: Quantitative RT-PCR of NR0B1 and EWS-FLI1 target gene expression in TC32 cells; type: cell-based; conditions: for concentration showing equivalent suppression of EWS-FLI1 targets NR0B1, EZH2, and ID2: qPCR, 12 h
[2] = tested on: EWS-FLI1 target genes EZH2, NR0B1, and ID2; experiment: Immunoblot of EWS-FLI1 downstream targets; type: cell-based; conditions: TC32 cells, 50 nmol/L, 18 h
TC71 xenograft [3] = conditions: TC32 and TC71 xenografts, 1 mg/kg IP M/W/F; cited from earlier work
Ewing sarcoma cells = experiment: Cell proliferation / cell viability IC50 at 48 h; type: cell-based; conditions: read-out: cell viability IC50; 48 h of treatment
Method in brief: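 Ewing sarcoma cells (TC32/TC71), STR-authenticated, grown in RPMI 1640 with 10% FBS, 2mM L-Gln and penicillin/streptomycin. Cells exposed to test compound for 48 h and cell number recorded across a dose range. IC50 from non-linear regression over at least 3 independent experiments.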

CD-1 mice = experiment: Maximum tolerated dose in healthy CD-1 mice; conditions: mouse, in vivo
γH2AX phosphorylation = experiment: DNA damage by phosphorylation of γH2AX; type: cell-based; conditions: 50 nmol/L mithramycin, 50 nmol/L EC-8042 or 7.5 nmol/L EC-8105
HepG2 cells = experiment: Time-lapse microscopy of HepG2 proliferation; type: cell-based; conditions: 50 nmol/L mithramycin, 50 nmol/L EC-8042 or 7.5 nmol/L EC-8105
rat = experiment: Rat toxicity: liver enzymes, liver synthetic function, hematopoiesis; conditions: in vivo, 8 mg/kg
[4] = Serum drug levels in mice; conditions: mouse, in vivo
TC71 xenograft [5] = experiment: TC71 Ewing sarcoma xenograft in nude mice; type: in vivo
[6] = tested on: NR0B1 expression (EWS-FLI1 activity); experiment: Immunofluorescence for NR0B1 in xenograft tumor tissue; type: in vivo, mouse; conditions: TC71 xenograft, day 3 of treatment, IP

Compound | fold change in NR0B1 expression ([1]; TC32 cells, 50 nmol/L, 12 hr, qPCR vs GAPDH) | concentration showing equivalent suppression of EWS-FLI1 targets NR0B1, EZH2, and ID2 [1] | suppression of EWS-FLI1 targets EZH2, NR0B1, and ID2 at the protein level [2] | xenograft tumor growth (TC71 xenograft [3]) | IC50 (Ewing sarcoma cells) | Intraperitoneal MTD (CD-1 mice; ip) | Intravenous MTD (CD-1 mice; iv) | DNA damage as measured by phosphorylation of γH2AX (γH2AX phosphorylation) | proliferation of HepG2 cells (HepG2 cells) | other toxicities (myelosuppression, compromise of liver synthetic function) (rat) | effect on panel of EWS-FLI1 target genes ([1]; Fig. 3B, legend: 15 nM for 18 h or 3 h) | serum levels of drug [4] | tumor regression (TC71 xenograft [5]; 24 mg/kg IP (12% of the IP MTD)) | tumor growth rate less per day than the control (TC71 xenograft [5]; 24 mg/kg IP M/W/F, while being treated) | mean tumor size on day 11 of treatment (TC71 xenograft [5]; 24 mg/kg IP, control 3177 mm^3) | tumor growth less per day than the control (TC71 xenograft [5]; 24 mg/kg IV Q3D, while on treatment) | survival of treated cohort (TC71 xenograft [5]; 24 mg/kg IV, P <0.0001) | EWS-FLI1 activity in tumor tissue by NR0B1 immunofluorescent staining [6]
mithramycin [reference compound] | 0.48 | 50 nmol/L | suppressed | markedly suppresses and even regresses tumor growth | 15.5 nM | – | – | – | – | – | – | – | – | – | – | – | – | –
CO[C@@H]([C@@H]1Cc2cc3cc(O[C@H]4CC(O[C@H]5CC(O)[C@H](O)C(C)O5)[C@H](O)C(C)O4)c(C)c(O)c3c(O)c2C(=O)[C@H]1O[C@H]1CC(O[C@H]2CC(O[C@H]3CC(O)[C@H](O)C(C)O3)[C@@H](O)C(C)O2)[C@H](O)C(C)O1)[C@@H](O)C(C)=O (stereo partly drawn) [EC-8042] | – | 50 nmol/L | suppressed | – | 37.8 nM | 200 mg/kg | 64 mg/kg | no DNA damaging effects | neither EC-8105 or EC-8042 had any effect | no evidence of other toxicities | All the EWS-FLI1 induced targets were suppressed and all the repressed targets were induced to a comparable extent as mithramycin | 4.295 µM | every tumor in every mouse showed some level of regression | 268.2 mm^3 | 422.5 mm^3 | 151 mm^3 | extended the survival | clear suppression of EWS-FLI1 activity
